The subject of assay [1] is Radical scavenging activity. Briefly: Antioxidant activity assessed as inhibition of DPPH free radical scavenging activity. The class given is functional.
Assay [2] in a line: Inhibition of NOX-dependent ROS production in mouse BV2 cells by chemiluminescence assay. The note with it: BV-2. The class given is cell-based. The method, boiled down: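 BV2 cell homogenate (50 µg) was incubated with compound for 20 min at 37 °C in the dark. Superoxide production was started with 200 µM NADPH and chemiluminescence followed for 30 min. AUC was taken as ROS production. DPI was the positive control. IC50 given as mean ± SEM of three experiments on different days using cells from different passages.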

Assay [3] concerns KB. Briefly: Cytotoxicity against human KB cells after 3 days by SRB assay. The class given is functional, cell-based. The note with it: for pEC50: Homo sapiens, KB, 72 h, read-out: EC50; for EC50: kb. The method, boiled down:
(§1)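 Cell lines kept in RPMI-1640 with […], 0.25% sodium bicarbonate, 10% FBS and 100 µg/mL kanamycin. Freshly trypsinized cells seeded at 1500-7500 cells/well. Compounds added from DMSO-diluted stock, 3 days culture. Attached cells fixed with cold 50% TCA, stained with 0.4% SRB, bound dye solubilized, absorbance read at 562 nm.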

Assay [4] has as its target T1, NF-kappa-B inhibitor alpha (Mus musculus) (UniProt Q9Z1E3).
T1 sequence (whole entry): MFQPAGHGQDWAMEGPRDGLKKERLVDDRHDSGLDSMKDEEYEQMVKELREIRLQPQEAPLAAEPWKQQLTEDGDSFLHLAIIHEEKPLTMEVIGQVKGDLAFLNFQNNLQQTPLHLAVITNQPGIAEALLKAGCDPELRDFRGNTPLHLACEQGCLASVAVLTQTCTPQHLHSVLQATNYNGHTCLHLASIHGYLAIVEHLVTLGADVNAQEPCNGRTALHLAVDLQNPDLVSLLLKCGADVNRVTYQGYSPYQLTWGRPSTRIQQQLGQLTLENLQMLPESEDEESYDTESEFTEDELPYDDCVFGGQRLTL
Briefly: Inhibition of IkappaB-alpha degradation in LPS-stimulated mouse BV2 cells at 2 to 4 uM measured after 15 to 120 mins post stimulation by Western blot analysis. The class given is cell-based. The note with it: BV-2. In outline: (§2)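 BV2 microglia in DMEM with 5% FBS were pretreated with compound or solvent, then stimulated with LPS 0.5 µg/mL for 15 to 120 min. Western blots were probed for iNOS, cytosolic IκBα, and cytosolic and nuclear p65. Membranes were blocked in 5% milk/PBST, primary antibody overnight at 4 °C, HRP secondary 1 h, ECL detection. Signals normalized to β-actin; at least three independent experiments.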

The nature of assay [5]: Cytotoxicity against human KBVIN cells after 3 days by SRB assay. The format is functional, cell-based. Conditions: for pEC50: Homo sapiens, KBVIN, 72 h, read-out: EC50; for EC50: kbvin. The method, boiled down: as §1
Assay [6] concerns DU-145. In words: Cytotoxicity against human DU145 cells after 3 days by SRB assay. The format is functional, cell-based. The note with it: for pEC50: Homo sapiens, DU-145, 72 h, read-out: EC50; for EC50: du-145. The method, boiled down:
as §1

In assay [7] the target is Transcription factor p65 (Mus musculus) (UniProt Q04207). Briefly: Inhibition of NF-kappaB p65 activation/translocation in LPS-stimulated mouse BV2 cells assessed as down regulation of iNOS at 2 to 4 uM measured after 15 to 120 mins post stimulation by Western blot analysis. The format is cell-based. The note with it: BV-2. The method, boiled down: as §2
Transcription factor p65 (Mus musculus), sequence (Q04207 whole entry): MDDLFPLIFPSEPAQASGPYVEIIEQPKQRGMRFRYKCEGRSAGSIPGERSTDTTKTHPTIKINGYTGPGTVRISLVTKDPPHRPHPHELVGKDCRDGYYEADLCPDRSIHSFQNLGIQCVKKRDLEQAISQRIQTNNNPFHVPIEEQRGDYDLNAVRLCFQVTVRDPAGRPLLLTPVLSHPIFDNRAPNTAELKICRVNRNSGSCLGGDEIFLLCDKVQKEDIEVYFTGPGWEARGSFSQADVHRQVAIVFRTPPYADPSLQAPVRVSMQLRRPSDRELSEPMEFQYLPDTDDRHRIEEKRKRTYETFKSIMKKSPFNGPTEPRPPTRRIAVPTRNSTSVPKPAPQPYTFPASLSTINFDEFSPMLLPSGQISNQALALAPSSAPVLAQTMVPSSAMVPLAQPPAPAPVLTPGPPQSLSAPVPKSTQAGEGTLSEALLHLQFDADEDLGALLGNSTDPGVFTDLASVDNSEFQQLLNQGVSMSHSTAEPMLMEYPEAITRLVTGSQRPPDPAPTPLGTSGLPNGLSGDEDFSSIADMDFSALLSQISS
The subject of assay [8] is A549. In words: Cytotoxicity against human A549 cells after 3 days by SRB assay. The format is functional, cell-based. The note with it: for pEC50: Homo sapiens, A549, 72 h, read-out: EC50; for EC50: a549. In outline:
as §1

In assay [9] the test system is A549. In words: Growth inhibition of human A549 cells at 20 ug/mL after 3 days by SRB assay. The format is functional. Conditions: A549, 72 h, read-out: GI. In outline: (§3)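 Cells grown in RPMI-1640 (10% FBS, HEPES, bicarbonate, kanamycin), trypsinized and seeded at 1500-7500 cells/well. Compound given from DMSO-diluted stock, 3 days culture. Cells fixed with cold 50% trichloroacetic acid, stained with 0.4% sulforhodamine B, dye solubilized and absorbance measured at 562 nm.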

Assay [10] concerns DU-145. Briefly: Growth inhibition of human DU145 cells at 20 ug/mL after 3 days by SRB assay. The format is functional. Conditions: DU-145, 72 h, read-out: GI. In outline: as §3
Assay [11] concerns KB. In words: Growth inhibition of human KB cells at 20 ug/mL after 3 days by SRB assay. The note with it: 72 h, read-out: GI. The class given is functional. In outline:
as §3

A short description of assay [12]: Growth inhibition of human KBVIN cells at 20 ug/mL after 3 days by SRB assay. The class given is functional. Conditions: 72 h, read-out: GI. In outline: as §3
The target in assay [13] is T1, NF-kappa-B inhibitor alpha (Mus musculus). Briefly: Inhibition of IkappaB-alpha degradation in LPS-stimulated mouse BV2 cells at 1 to 2 uM measured after 15 to 120 mins post stimulation by Western blot analysis. The format is cell-based. The note with it: BV-2. In outline: as §2
For assay [14], the target named is Transcription factor p65 (Mus musculus) (UniProt Q04207). Briefly: Inhibition of NF-kappaB p65 activation/translocation in LPS-stimulated mouse BV2 cells assessed as down regulation of iNOS at 1 to 2 uM measured after 15 to 120 mins post stimulation by Western blot analysis. The format is cell-based. Conditions: BV-2. The method, boiled down:
as §2

pEC50, pIC50: −log10 of the molar value. Active and inactive are the calls of the source. No cut-off for these calls is given here. Where only a bound is given, the exact number is not on record here.

Consider `COC(=O)[C@@H](N)CCCNC(=N)N[N+](=O)[O-]` [L-NAME], for which the IC50 result in assay [1] was “Not Active”.

In the case of `COc1cccc(/C=C/C(=O)c2cc(C(=O)/C=C/c3cccc(OC)c3OC)c(O)cc2O)c1OC`, in assay [2], the pIC50 was 4.05. Moreover, the pEC50 is 5.69 in assay [3], 5.29 in [5], 5.61 in assay [6] and 5.36 in [8]. In addition, the inhibition entry in assay [4] and in [7] was “Active” throughout. For the same compound, the IC50 entry in [1] was “Not Active”.

Take `O=C(/C=C/c1ccco1)c1cc(C(=O)/C=C/c2ccco2)c(O)cc1O`: the pIC50 in [2] is 4.30. Moreover, the EC50 result in [3], in assay [5], in assay [6] and in assay [8] was “Not Active” in each case. Besides, in assay [1], the IC50 result was “Not Active”.

Compound `CC(=O)c1cc(C(=O)/C=C/c2ccc3c(c2)OCO3)c(O)cc1O` had a pIC50 in assay [2] of 4.14. The pEC50 is 4.76 in assay [3], 4.76 in assay [5], 4.79 in assay [6] and 4.71 in assay [8]. Further, in assay [1], the IC50 result is given as “Not Active”.

For `COc1cc(OC)c(OC)cc1/C=C/C(=O)c1cc(C(C)=O)c(O)cc1O`, the negative-log IC50 (pIC50) in assay [2] is 4.14. Moreover, the EC50 entry in assay [3], in [5], in assay [6] and in assay [8] was “Not Active” in each case. The IC50 entry in assay [1] is recorded as “Not Active”.

Consider `O=C(/C=C/c1ccccc1)c1cc(C(=O)/C=C/c2ccccc2)c(O)cc1O`, for which, in assay [2], the pIC50 is 3.91. Further, the negative logarithm of the EC50 (pEC50) was 5.79 in assay [3], 5.80 in assay [5], 5.77 in [6] and 5.39 in assay [8]. In assay [1], the IC50 entry is “Not Active”.

For `CC(=O)c1cc(C(=O)/C=C/C=C/c2ccccc2)c(O)cc1O`, the pIC50 in assay [2] was 3.92. The EC50 result in assay [3], in [5], in [6] and in assay [8] was “Not Active” in each case. Besides, the IC50 entry in [1] was “Not Active”.

Turning to `c1ccc2c(c1)[I+]c1ccccc1-2` [DIPHENYLENEIODONIUM], the negative-log IC50 (pIC50) in assay [2] was 6.19. The IC50 result in [1] is reported as “Not Active”.

For the compound `COc1ccc(/C=C/C(=O)c2cc(C(=O)/C=C/c3ccc(OC)cc3)c(O)cc2O)cc1`, the inhibition of growth at 20 µg/mL in [9], in assay [10] and in assay [11] was below 50% throughout. This compound showed a pIC50 in assay [2] of 3.83. The pEC50 in assay [5] is 4.47. In addition, the IC50 entry in [1] was “Not Active”.

In the case of `COc1ccc(OC)c(/C=C/C(=O)c2cc(C(=O)/C=C/c3cc(OC)ccc3OC)c(O)cc2O)c1`, the inhibition of growth at 20 µg/mL in assay [9], in [10] and in assay [12] was below 50% throughout. Further, the negative-log IC50 (pIC50) in assay [2] is 4.02. The negative-log EC50 (pEC50) in assay [3] was 4.40. The IC50 result in [1] is “Not Active”.

`COc1cccc(/C=C/C(=O)c2cc(C(=O)/C=C/c3cccc(OC)c3)c(O)cc2O)c1` had a pIC50 in assay [2] of 3.90. In addition, the pEC50 in [3] was 5.54; in [5] it was 5.68; in [6] it was 5.73; in assay [8], 5.06. Further, the IC50 entry in assay [1] is listed as “Not Active”.

`COc1ccc(/C=C/C(=O)c2cc(C(=O)/C=C/c3ccc(OC)c(OC)c3)c(O)cc2O)cc1OC` showed a pIC50 in assay [2] of 4.31. For the same compound, the negative logarithm of the EC50 (pEC50) in [3] was 5.09; in [5] it was 5.15; in [6], 5.06; in assay [8], 5.04. Besides, the IC50 result in [1] is “Not Active”. The inhibition entry in assay [13] and in [14] was “Active” each time.

For the compound `Cc1ccsc1/C=C/C(=O)c1cc(C(=O)/C=C/c2sccc2C)c(O)cc1O`, in assay [2], the negative-log IC50 (pIC50) is 4.09. In addition, the EC50 result in assay [3], in [5], in assay [6] and in assay [8] was “Not Active” each time. Besides, the IC50 result in assay [1] was “Not Active”.

Consider `Cc1c(C)c2c(c(C)c1O)CCC(C)(C(=O)O)O2` (configuration not stated) [TROLOX], for which the pIC50 in [1] (read-out: IC50) was 4.52.

For `Cc1ccc(/C=C/C(=O)c2cc(C(=O)/C=C/c3ccc(C)o3)c(O)cc2O)o1`, the pIC50 in assay [2] is 4.22. In addition, the EC50 entry in assay [3], in [5], in [6] and in assay [8] was “Not Active” each time. The IC50 result in assay [1] is recorded as “Not Active”.

On to `COc1ccc(/C=C/C(=O)c2cc(C(=O)/C=C/c3ccc(OC)c(OC)c3OC)c(O)cc2O)c(OC)c1OC`, for which the pIC50 in assay [2] was 4.15. Besides, the EC50 entry in assay [3], in [5], in assay [6] and in [8] was “Not Active” throughout. Besides, in assay [1], the IC50 entry was “Not Active”.

For `O=C(/C=C/c1ccccn1)c1cc(C(=O)/C=C/c2ccccn2)c(O)cc1O`, the pIC50 in assay [2] was 4.11. Besides, the pEC50 in assay [3] was 5.53; in assay [5], 4.96; in assay [6] it was 5.55; in assay [8], 4.86. Moreover, the IC50 entry in assay [1] is reported as “Not Active”.

The values are drawn from ChEMBL document CHEMBL1926582, “Bis-chalcone analogues as potent NO production inhibitors and as cytotoxic agents” (Eur J Med Chem, 2012).
